Results as given in ChEMBL document CHEMBL3124872, “Discovery and early development of TMC647055, a non-nucleoside inhibitor of the hepatitis C virus NS5B polymerase” (J Med Chem, 2014).
Activity calls are given as the source filed them. The calls are words filed in the database; no cut-off is given here.

How the values were obtained:
[1] = Binding affinity to Hepatitis C virus genotype 4a NS5B by surface plasmon resonance analysis; parameters: species or system Hepatitis C virus subtype 4a
Outline: (§1)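 Surface plasmon resonance binding to NS5B polymerase of the stated genotype; association and dissociation rate constants measured, from which Kd and residence half-life were derived; median Kd reported.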

[2] = Drug uptake in Sprague-Dawley rat liver at 10 mg/kg, po after 7 hrs; type: ADME, organism-based; parameters: dose 10 mg/kg, route oral; conditions: read-out: Drug uptake
[3] = Cytotoxicity against HEK293T cells after 3 days by resazurin-based fluorescence analysis; type: cell-based, HEK-293T; conditions: human
[4] = test system: Hepatitis C virus; assay: Antiviral activity against Hepatitis C virus genotype 1a infected in human assessed as log10 reduction in HCV RNA level at 1000 mg, po bid for 5 days followed by morning dose on day 6 relative to control; type: functional, Hepacivirus hominis, subtype 1a
Outline: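 Oral b.i.d. dosing of HCV genotype 1-infected patients at 500 mg or 1000 mg for 5 days, plus a morning dose on day 6, in hydroxypropyl-β-cyclodextrin vehicle. Read-out was the median maximum decrease in plasma HCV RNA from baseline (log10), using patients with HCV RNA data available up to Day 6.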

[5] = test system: Hepatitis C virus; assay: Antiviral activity against Hepatitis C virus genotype 1b infected in human HuH7 cells after 72 hrs by luciferase reporter gene assay in presence of 40% human plasma relative to control; type: functional, Hepacivirus hominis, Huh-7
[6] = test system: Homo sapiens; assay: Toxicity in HCV genotype 1-infected patient assessed as grade-3 adverse events at 500 to 1000 mg, po bid for 5 days followed by morning dose on day 6; type: organism-based; conditions: in vivo, 120 h
Outline: (§2)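 HCV genotype 1-infected patients given oral b.i.d. doses of 500 or 1000 mg for 5 days plus a morning dose on day 6, in hydroxypropyl-β-cyclodextrin vehicle; adverse events with grading, laboratory parameters, vital signs, food consumption, appetite and ECG monitored.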

[7] = test system: Hepatitis C virus; assay: Antiviral activity against Hepatitis C virus genotype 2b infected in human HuH7 by transient replicon assay; type: functional, organism-based, Hepacivirus hominis; conditions: Huh-7
Outline: (§3)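 Transient replicon assay using chimeric replicons whose NS5B region is derived from patient isolates of the stated genotype.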

[8] = test system: Homo sapiens; assay: Toxicity in HCV genotype 1-infected patient assessed as effect on food consumption at 500 to 1000 mg, po bid for 5 days followed by morning dose on day 6; type: organism-based; conditions: in vivo, 120 h; outline: as §2
[9] = test system: Homo sapiens; assay: Toxicity in human assessed as grade-4 adverse events at 300 to 1250 mg, po bid for 5 days followed by morning dose on day 6; type: organism-based; conditions: in vivo, 120 h
Outline: (§4)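 Oral b.i.d. dosing for 5 days plus a single morning dose on day 6, in a hydroxypropyl-β-cyclodextrin vehicle. Healthy volunteers received 300, 1000 or 1250 mg; HCV genotype 1-infected patients received 500 or 1000 mg. Monitoring covered adverse events graded by severity, laboratory parameters, vital signs, food consumption, appetite and ECG.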

[10] = test system: Hepatitis C virus; assay: Antiviral activity against Hepatitis C virus genotype 1b infected in human HuH7 by transient replicon assay; type: functional, organism-based, Hepacivirus hominis; conditions: Huh-7; outline: as §3
[11] = test system: Hepatitis C virus; assay: Antiviral activity against Hepatitis C virus harboring […] Y93H mutant infected in human HuH7 by luciferase reporter gene assay; type: functional, organism-based; conditions: Hepacivirus hominis; Huh-7
[12] = test system: Hepatitis C virus; assay: Antiviral activity against Hepatitis C virus genotype 2a infected in human HuH7 by transient replicon assay; type: functional, organism-based, Hepacivirus hominis; conditions: Huh-7; outline: as §3
[13] = test system: Hepatitis C virus; assay: Antiviral activity against Hepatitis C virus harboring NS5B S96T mutant infected in human HuH7 by luciferase reporter gene assay; type: functional, organism-based; conditions: Hepacivirus hominis; Huh-7
[14] = test system: Hepatitis C virus; assay: Antiviral activity against Hepatitis C virus harboring NS5B C316Y mutant infected in human HuH7 by luciferase reporter gene assay; type: functional, organism-based; conditions: Hepacivirus hominis; Huh-7
[15] = test system: Hepatitis C virus; assay: Antiviral activity against Hepatitis C virus genotype 1b harboring NS5B NNI-1 site P495L mutant infected in human HuH7 by luciferase reporter gene assay relative to wild-type HCV genotype 1b; type: functional, Hepacivirus hominis, Huh-7
[16] = test system: Homo sapiens; assay: Toxicity in HCV genotype 1-infected patient assessed as effect on ECG profile at 500 to 1000 mg, po bid for 5 days followed by morning dose on day 6; type: organism-based; conditions: in vivo, 120 h; outline: as §2
[17] = Binding affinity to His6-tagged Hepatitis C virus Con 1b NS5B delta21 RNA dependent RNA polymerase expressed in Escherichia coli Rosetta 2 (DE3) by surface plasmon resonance analysis; parameters: species or system Hepatitis C virus (isolate Con1); outline: as §1
[18] = test system: Homo sapiens; assay: Toxicity in HCV genotype 1-infected patient assessed as effect on laboratory parameters at 500 to 1000 mg, po bid for 5 days followed by morning dose on day 6; type: organism-based; conditions: in vivo, 120 h; outline: as §2
[19] = test system: Homo sapiens; assay: Toxicity in HCV genotype 1-infected patient assessed as effect on vital signs at 500 to 1000 mg, po bid for 5 days followed by morning dose on day 6; type: organism-based; conditions: in vivo, 120 h; outline: as §2
[20] = test system: Hepatitis C virus; assay: Antiviral activity against Hepatitis C virus genotype 6a infected in human HuH7 by transient replicon assay; type: functional, organism-based, Hepacivirus hominis; conditions: Huh-7; outline: as §3
[21] = Cytotoxicity against human HepG2 cells after 3 days by resazurin-based fluorescence analysis; type: cell-based
[22] = test system: Homo sapiens; assay: Toxicity in human assessed as effect on vital signs at 300 to 1250 mg, po bid for 5 days followed by morning dose on day 6; type: organism-based; conditions: in vivo, 120 h
Outline: (§5)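 Healthy volunteers given oral b.i.d. doses of 300, 1000 or 1250 mg for 5 days plus a morning dose on day 6, in hydroxypropyl-β-cyclodextrin vehicle; adverse events, laboratory parameters, vital signs, food consumption, appetite, ECG and plasma 4-β-hydroxycholesterol (CYP3A4 induction marker) monitored.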

[23] = test system: Hepatitis C virus; assay: Antiviral activity against Hepatitis C virus harboring NS5B S282T mutant infected in human HuH7 by luciferase reporter gene assay; type: functional, organism-based; conditions: Hepacivirus hominis; Huh-7
[24] = Binding affinity to Hepatitis C virus genotype 1a NS5B by surface plasmon resonance analysis; parameters: species or system Hepatitis C virus subtype 1a; outline: as §1
[25] = Binding affinity to Hepatitis C virus genotype 1b NS5B by surface plasmon resonance analysis; parameters: species or system Hepatitis C virus subtype 1b; outline: as §1
[26] = Cytotoxicity against human MRC5 cells after 3 days by resazurin-based fluorescence analysis; type: cell-based
[27] = Cytotoxicity against African green monkey Vero E6 cells after 3 days by resazurin-based fluorescence analysis; type: cell-based; conditions: chlorocebus sabaeus
[28] = test system: Homo sapiens; assay: Toxicity in human assessed as effect on laboratory parameters at 300 to 1250 mg, po bid for 5 days followed by morning dose on day 6; type: organism-based; conditions: in vivo, 120 h; outline: as §5
[29] = test system: Hepatitis C virus; assay: Antiviral activity against Hepatitis C virus genotype 1a infected in po dosed human assessed as decrease in HCV RNA level administered bid for 5 days followed by morning dose on day 6; type: functional, organism-based; conditions: Hepacivirus hominis; subtype 1a
Outline: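 HCV genotype 1-infected patients received oral b.i.d. doses of 500 mg or 1000 mg in a hydroxypropyl-β-cyclodextrin vehicle for 5 days, plus a morning dose on day 6. The read-out was the median maximum decrease in HCV RNA from baseline in GT1a patients with data up to Day 6.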

[30] = test system: Homo sapiens; assay: Toxicity in human assessed as grade-3 adverse events at 300 to 1250 mg, po bid for 5 days followed by morning dose on day 6; type: organism-based; conditions: in vivo, 120 h; outline: as §4
[31] = test system: Homo sapiens; assay: Drug metabolism in human assessed as CYP3A4-induced 4-beta-hydroxycholesterol level at 300 to 1250 mg, po bid for 5 days followed by morning dose on day 6; type: ADME, organism-based; conditions: in vivo, 120 h; outline: as §5
[32] = test system: Hepatitis C virus; assay: Antiviral activity against Hepatitis C virus harboring […] A156V mutant infected in human HuH7 by luciferase reporter gene assay; type: functional, organism-based; conditions: Hepacivirus hominis; Huh-7
[33] = test system: Hepatitis C virus; assay: Antiviral activity against Hepatitis C virus genotype 1b infected in human HuH7 cells after 72 hrs by luciferase reporter gene assay; type: functional, organism-based, Hepacivirus hominis; conditions: Huh-7, 72 h
[34] = Toxicity in rat after 5 days; type: organism-based; conditions: in vivo
[35] = test system: Homo sapiens; assay: Toxicity in HCV genotype 1-infected patient assessed as effect on appetite at 500 to 1000 mg, po bid for 5 days followed by morning dose on day 6; type: organism-based; conditions: in vivo, 120 h; outline: as §2

For `COc1ccc2c(c1)C=C1Cn3c-2c(C2CCCCC2)c2ccc(cc23)C(=O)NS(=O)(=O)N(C)CCOCCN(C)C1=O` [TMC-647055], the Kd [1] was 2 nM, the concentration at 7 h [2] was 7800 ng/g and the CC50 at 72 h [3] was > 50000 nM. The FC [4] was 2.4, the “fold change (FC)” value [5] was 9 and the Activity [6] was “Non-toxic”. For the same molecule, the EC50 [7] was > 28000 nM, the Activity [8] was “Non-toxic” and the Activity [9] was “Non-toxic”. For the same molecule, the EC50 [10] was 27 nM, the Activity [11] was “Active” and the EC50 [12] was 12500 nM. For the same molecule, the Activity [13] was “Active”, the Activity [14] was “Active” and the “fold change (FC)” value [15] was 371. The Activity [16] was “Non-toxic”, the Kd [17] was 4.1 nM and the Activity [18] was “Non-toxic”. For the same molecule, the Activity [19] was “Non-toxic”, the EC50 [20] was 113 nM and the CC50 at 72 h [21] was > 50000 nM. The Activity [22] was “Non-toxic”, the Activity [23] was “Active” and the Kd [24] was 7.3 nM. For the same molecule, the Kd [25] was 3.9 nM, the CC50 at 72 h [26] was > 50000 nM and the CC50 at 72 h [27] was > 50000 nM. The Activity [28] was “Non-toxic”, the Activity [29] was “Dose-dependent effect” and the Activity [30] was “Non-toxic”. The Drug metabolism [31] was “Active”, the Activity [32] was “Active” and the EC50 [33] was 77 nM. The NOAEL at 120 h [34] was ≤ 1000 mg/kg/day and the Activity [35] was “Non-toxic”.
